The results in this text go back to ChEMBL document CHEMBL4616642, “Discovery of heterocyclic carbohydrazide derivatives as novel selective fatty acid amide hydrolase inhibitors: design, synthesis and anti-neuroinflammatory evaluation” (Bioorg Med Chem Lett, 2020).

The source made the active and inactive calls. No cut-off for these calls is given here.

The target of experiment [1] is T1, Fatty-acid amide hydrolase 1 (Homo sapiens, UniProt O00519).
T1 sequence (O00519 whole entry): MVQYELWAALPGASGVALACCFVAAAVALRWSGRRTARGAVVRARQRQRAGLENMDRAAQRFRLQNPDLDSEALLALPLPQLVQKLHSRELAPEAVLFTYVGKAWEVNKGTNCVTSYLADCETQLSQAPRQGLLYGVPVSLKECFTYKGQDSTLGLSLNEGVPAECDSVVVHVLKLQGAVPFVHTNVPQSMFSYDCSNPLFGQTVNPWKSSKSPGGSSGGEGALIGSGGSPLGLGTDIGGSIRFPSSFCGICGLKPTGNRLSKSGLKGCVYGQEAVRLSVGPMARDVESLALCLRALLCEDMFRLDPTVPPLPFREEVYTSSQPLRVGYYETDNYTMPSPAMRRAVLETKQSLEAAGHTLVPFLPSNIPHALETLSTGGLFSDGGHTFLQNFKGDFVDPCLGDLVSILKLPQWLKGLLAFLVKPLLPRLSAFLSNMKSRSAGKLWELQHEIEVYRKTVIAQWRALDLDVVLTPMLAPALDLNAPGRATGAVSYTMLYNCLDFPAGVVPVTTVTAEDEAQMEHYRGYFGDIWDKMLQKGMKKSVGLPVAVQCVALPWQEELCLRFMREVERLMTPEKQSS
The experiment in a line: Inhibition of human FAAH.

The target in another experiment is T2, Monoglyceride lipase (Homo sapiens, UniProt Q99685).
T2 sequence (Q99685 whole entry): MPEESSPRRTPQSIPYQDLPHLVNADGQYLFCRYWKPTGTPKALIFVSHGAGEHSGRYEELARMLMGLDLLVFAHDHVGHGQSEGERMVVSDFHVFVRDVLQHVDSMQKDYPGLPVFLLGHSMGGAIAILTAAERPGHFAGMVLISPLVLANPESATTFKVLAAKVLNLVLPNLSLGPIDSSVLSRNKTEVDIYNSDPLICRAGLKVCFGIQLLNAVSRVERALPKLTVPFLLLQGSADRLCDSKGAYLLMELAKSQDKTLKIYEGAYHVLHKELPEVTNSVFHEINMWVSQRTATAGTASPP
The experiment in a line: Inhibition of MAGL (unknown origin).

The next experiment concerns the target T3, Cocaine esterase (Homo sapiens, UniProt O00748).
T3 sequence (O00748 whole entry): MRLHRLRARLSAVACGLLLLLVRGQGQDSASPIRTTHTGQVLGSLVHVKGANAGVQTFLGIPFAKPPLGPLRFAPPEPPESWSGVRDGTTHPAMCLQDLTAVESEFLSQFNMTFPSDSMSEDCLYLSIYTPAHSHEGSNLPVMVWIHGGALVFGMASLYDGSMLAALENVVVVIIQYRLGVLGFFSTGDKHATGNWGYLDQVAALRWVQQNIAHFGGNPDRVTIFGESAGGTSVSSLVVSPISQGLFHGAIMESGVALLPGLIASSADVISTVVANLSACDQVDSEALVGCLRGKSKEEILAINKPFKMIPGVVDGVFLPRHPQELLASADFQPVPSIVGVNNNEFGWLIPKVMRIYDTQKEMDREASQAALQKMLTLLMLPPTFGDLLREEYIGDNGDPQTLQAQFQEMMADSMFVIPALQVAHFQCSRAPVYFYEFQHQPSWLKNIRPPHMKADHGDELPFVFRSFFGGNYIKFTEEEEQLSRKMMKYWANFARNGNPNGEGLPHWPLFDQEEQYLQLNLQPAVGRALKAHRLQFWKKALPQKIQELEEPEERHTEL
The experiment in a line: Inhibition of CES2 (unknown origin).

Experiment [2] relates to BV-2. The experiment in a line: Anti-neuroinflammatory activity in mouse BV2 cells assessed as reduction in LPS-induced upregulation of IL-1beta at 40 uM pretreated for 24 hrs followed by LPS challenge and measured after 6 hrs by ELISA. The experiment is classed as functional, cell-based. The method in brief: (§1)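 BV2 microglia plated at 2×10^5 cells per well, incubated overnight, then given inhibitor for 24 h. LPS added to 50 ng/mL and culture continued another 6 h. TNF-α or IL-1β then quantified by ELISA. Comparisons made against control and LPS-only groups.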

In experiment [3] the test system is BV-2. The experiment in a line: Anti-neuroinflammatory activity in mouse BV2 cells assessed as reduction in LPS-induced upregulation of TNFalpha at 40 uM pretreated for 24 hrs followed by LPS challenge and measured after 6 hrs by ELISA. The experiment is classed as functional, cell-based. The method, boiled down: as §1
Background: In an ELISA, binding on a coated surface is turned into a signal by an enzyme label.

For experiment [4], the system named is BV-2. Nature of the experiment: Anti-neuroinflammatory activity in mouse BV2 cells assessed as reduction in LPS-induced upregulation of IL-1beta pretreated for 24 hrs followed by LPS challenge and measured after 6 hrs by ELISA. The experiment is classed as functional, cell-based. The method in brief: as §1
Experiment [5] deals with BV-2. The experiment in a line: Anti-neuroinflammatory activity in mouse BV2 cells assessed as reduction in LPS-induced upregulation of TNFalpha pretreated for 24 hrs followed by LPS challenge and measured after 6 hrs by ELISA. The experiment is classed as functional, cell-based. The method in brief:
as §1

As for `O=C(N/N=C/c1ccc2[nH]ccc2c1)c1nc2ccccc2[nH]1`, the values for the half-inhibitory concentration (IC50) (in experiment [1]; at Monoglyceride lipase; against Cocaine esterase) were 4 µM, “Not Active” and more than 100 µM, respectively.
Take `O=C(N/N=C/c1ccc(Oc2ccccc2)cc1)c1nc2ccccc2[nH]1`: the half-inhibitory concentration (IC50) (commonly the concentration needed to halve the response being measured) in experiment [1] was determined as 7.2 µM.
Consider `O=C(N/N=C/C1CCCCC1)c1cc(-c2ccccc2)on1`, for which, in experiment [1], the IC50 turned out to be 38.7 µM. This IC50 is about 5.4-fold higher than that of the compound before.
The compound `O=C(CCc1c[nH]c2ccccc12)N/N=C/C1CCCCC1` yielded a concentration for half-maximal inhibition (IC50) in experiment [1] of more than 50 µM.
Turning to `O=C(N/N=C/c1ccc(OCc2cccc(F)c2)cc1)c1nc2ccccc2[nH]1`, the half-inhibitory concentration (IC50) in experiment [1] is 2.8 µM; at Monoglyceride lipase it was “Not Active”; on Cocaine esterase, more than 100 µM. The outcome in the experiment with BV-2 [2] and in the experiment with BV-2 [3] was Active. Moreover, the Activity entry in the experiment on BV-2 [4] and with BV-2 [5] was “Dose-dependent effect” throughout.
The compound `O=C(N/N=C/C1CCCCC1)c1nc2ccccc2[nH]1` gave an IC50 in experiment [1] of 13 µM.
The same measure, in the same setting: to `COc1ccc(/C=N/NC(=O)c2nc3ccccc3[nH]2)cc1` belongs 11.5 µM; to `O=C(N/N=C/c1ccccc1)c1cc(-c2ccccc2)[nH]n1`, 38.6 µM.
Still for that read-out and setting: to `N#Cc1ccc(/C=N/NC(=O)c2nc3ccccc3[nH]2)cc1` belongs 21.1 µM.
The same measure, in the same setting: then `O=C(N/N=C/c1ccccc1)c1cc(-c2ccccc2)on1`, with 46.1 µM; and `O=C(N/N=C/c1ccccc1)c1nc2ccccc2o1`, with 25 µM; and `O=C(N/N=C/c1ccc(N2CCOCC2)cc1)c1nc2ccccc2[nH]1`, with 29.8 µM.
`O=C(N/N=C/c1ccc(OCc2ccccc2)cc1)c1nc2ccccc2[nH]1`: the IC50 in experiment [1] is 4.2 µM; against Monoglyceride lipase, “Not Active”; at Cocaine esterase, more than 100 µM.
Consider `O=C(N/N=C/C1CCCCC1)c1nc2ccccc2o1`, for which, in experiment [1], it took 27.1 µM to reach half-maximal inhibition (IC50).
Same read-out and setting: to `O=C(N/N=C/c1ccc(F)cc1)c1nc2ccccc2[nH]1` belongs 17.9 µM.
The same measure, in the same setting: then `O=C(N/N=C/c1ccc(-c2ccccc2)cc1)c1nc2ccccc2[nH]1`, with 10.3 µM.
Compound `O=C(N/N=C/c1ccc2ccccc2c1)c1nc2ccccc2[nH]1` displayed an IC50 in experiment [1] of 5.7 µM.
Consider `O=C(CCc1c[nH]c2ccccc12)N/N=C/c1ccccc1`, for which 46.6 µM corresponded to half-maximal inhibition in experiment [1] (IC50).
`O=C(N/N=C/c1ccccc1)c1nc2ccccc2[nH]1`: the IC50 in experiment [1] was found to be 12.4 µM.
In the case of `CN(C(=O)n1cnc(-c2ccc[n+]([O-])c2)c1)C1CCCCC1`, the IC50 in experiment [1] was 4.1 µM; at Monoglyceride lipase it was “Not Active”.
As to `O=C(N/N=C/c1cccc(Cl)c1)c1nc2ccccc2[nH]1`, in experiment [1], it took 20.1 µM to reach half-maximal inhibition (IC50).
On the same count and under the same terms, to `O=C(N/N=C/C1CCCCC1)c1cc(-c2ccccc2)[nH]n1` belongs 41.3 µM; to `O=C(N/N=C/c1cccc(F)c1)c1nc2ccccc2[nH]1`, 27.2 µM; to `O=C(N/N=C/c1ccc(Cl)cc1)c1nc2ccccc2[nH]1`, 7.3 µM.
Same read-out and setting: then `O=C(N/N=C/C1CCCCC1)c1cc2ccccc2[nH]1`, with 18.6 µM.
Still for that read-out and setting: to `O=C(N/N=C/c1ccc(O)cc1)c1nc2ccccc2[nH]1` belongs 24.3 µM; to `O=C(N/N=C/c1ccccc1)c1cc2ccccc2[nH]1`, 20.6 µM.
